For assay [1], the system named is HeLa. As to the kind of experiment: In vitro anticellular activity against HeLa cells. Type of assay: functional, cell-based, Homo sapiens. Summed up:
(§1)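 HeLa S3 cells seeded on day 0, then exposed to drug for 1 h on day 1. Anticellular activity determined by a previously described method and reported as 1 h IC50 in μM.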

In assay [2] the test system is Mus musculus. As to the kind of experiment: In vivo antitumor activity against P388 leukemia cells (ip)in mice and maximal increase in life span calculated as (T/C-1)*100 at the optimal dose of 4.0-6.0 mg/kg. Type of assay: functional.
In assay [3] the test system is Mus musculus. As to the kind of experiment: In vivo antitumor activity against P388 leukemia cells (ip)in mice and maximal increase in life span calculated as (T/C-1)*100 at the optimal dose of 3.1 mg/kg (%ILS max of mitomycin C at the optimal dose of 4.0 mg/kg). The assay is classed as functional.
Assay [4] deals with Mus musculus. As to the kind of experiment: In vivo antitumor activity against P388 leukemia cells (ip)in mice and maximal increase in life span calculated as (T/C-1)*100 at the optimal dose of 0.50 mg/kg (%ILS max of mitomycin C at the optimal dose of 6.0 mg/kg). The assay is classed as functional.
Assay [5] deals with Mus musculus. As to the kind of experiment: In vivo antitumor activity against P388 leukemia cells (ip)in mice and maximal increase in life span calculated as (T/C-1)*100 at the optimal dose of 13 mg/kg (%ILS max of mitomycin C at the optimal dose of 6.0 mg/kg). Type of assay: functional.
In assay [6] the test system is Mus musculus. As to the kind of experiment: In vivo antitumor activity against P388 leukemia cells (ip)in mice and maximal increase in life span calculated as (T/C-1)*100 at the optimal dose of 5 mg/kg (%ILS max of mitomycin C at the optimal dose of 4.0 mg/kg). Type of assay: functional.
Assay [7] has as its system Mus musculus. As to the kind of experiment: In vivo antitumor activity against P388 leukemia cells (ip)in mice and maximal increase in life span calculated as (T/C-1)*100 at the optimal dose of 0.39 mg/kg (%ILS max of mitomycin C at the optimal dose of 4.0 mg/kg). Type of assay: functional.
Assay [8] deals with Mus musculus. As to the kind of experiment: In vivo antitumor activity against P388 leukemia cells (ip)in mice and maximal increase in life span calculated as (T/C-1)*100 at the optimal dose of 2.5 mg/kg (%ILS max of mitomycin C at the optimal dose of 4.0 mg/kg). Type of assay: functional.
Assay [9] relates to Mus musculus. As to the kind of experiment: In vivo antitumor activity against P388 leukemia cells (ip)in mice and maximal increase in life span calculated as (T/C-1)*100 at the optimal dose of 5 mg/kg (%ILS max of mitomycin C at the optimal dose of 6.0 mg/kg). The assay is classed as functional.
In assay [10] the test system is HeLa. As to the kind of experiment: The compound was tested in vitro for its anticellular activity against HeLa cells. The assay is classed as functional, cell-based. The following applies: Homo sapiens. The gist of the method:
as §1

Assay [11] deals with Mus musculus. As to the kind of experiment: In vivo antitumor activity against P388 leukemia cells (ip)in mice and maximal increase in life span calculated as (T/C-1)*100 at the optimal dose of 2.5 mg/kg (%ILS max of mitomycin C at the optimal dose of 6.0 mg/kg). Type of assay: functional.
Assay [12] deals with Mus musculus. As to the kind of experiment: In vivo antitumor activity against P388 leukemia cells (ip)in mice and maximal increase in life span calculated as (T/C-1)*100 at the optimal dose of 13 mg/kg (%ILS max of mitomycin C at the optimal dose of 4.0 mg/kg). Type of assay: functional.
In assay [13] the test system is Mus musculus. As to the kind of experiment: In vivo antitumor activity against P388 leukemia cells (ip)in mice and maximal increase in life span calculated as (T/C-1)*100 at the optimal dose of 0.75 mg/kg (%ILS max of mitomycin C at the optimal dose of 6.0 mg/kg). Type of assay: functional.
In assay [14] the test system is Mus musculus. As to the kind of experiment: TIn vivo antitumor activity against P388 leukemia cells (ip)in mice and maximal increase in life span calculated as (T/C-1)*100 at the optimal dose of 5 mg/kg (%ILS max of mitomycin C at the optimal dose of 4.0 mg/kg). Type of assay: functional.
Assay [15] concerns Mus musculus. As to the kind of experiment: In vivo antitumor activity against P388 leukemia cells (ip)in mice and maximal increase in life span calculated as (T/C-1)*100 at the optimal dose of 3 mg/kg (%ILS max of mitomycin C at the optimal dose of 6.0 mg/kg). The assay is classed as functional.

Consider `CO[C@@]12[C@H](COC(N)=O)C3=C(C(=O)C(C)=C(N)C3=O)N1C[C@@H]1N[C@@H]12` [MITOMYCIN], for which the IC50 (as a rule, the concentration that inhibits the measured activity by half) in assay [1] (Homo sapiens, HeLa) came out at 810 nM. Also, in assay [2], the ILS max is reported as 52%. For `COC1=C(C)C2(OCCO2)C(=O)C2=C1N1C[C@@H]3N[C@@H]3[C@]1(OC)[C@@H]2COC(N)=O`, the ILS max in [3] was 41%. The compound also registered an IC50 in assay [1] (Homo sapiens, HeLa) of 20000 nM.

Consider `CO[C@@]12[C@H](COC(N)=O)C3=C(C(OC(C)=O)=C(C)C4(OCCO4)C3=O)N1C[C@@H]1N[C@@H]12`, for which the ILS max in [4] is reported as 63%. This compound also came in with a half-maximal inhibitory concentration (IC50) in assay [1] (Homo sapiens, HeLa) of 4400 nM. `CC(=O)OC1=C(C)C2(OCCO2)C(=O)C2=C1N1C[C@H]3[C@H](N3C)[C@]1(O)[C@H]2COC(N)=O` (stereo partly specified) yielded an IC50 in [1] (Homo sapiens, HeLa) of 4400 nM. Besides, in assay [5], the ILS max is given as 71%. `CC1C(=O)C2=C(C(=O)C13OCCO3)[C@H](COC(N)=O)[C@@]1(O)[C@@H]3[C@H](CN21)N3C` (stereo partly specified) had an IC50 in assay [1] (Homo sapiens, HeLa) of 4400 nM. In assay [6], the ILS max is recorded as 73%.

`CO[C@@]12[C@H](COC(N)=O)C3=C(C(=O)C(C)C4(OCCO4)C3=O)N1C[C@@H]1N[C@@H]12` (stereo partly specified): in assay [1] (Homo sapiens, HeLa), the IC50 was found to be 41 nM. Moreover, the ILS max in assay [7] is on record as 69%. For `CO[C@@]12[C@H](COC(N)=O)C3=C(C(=O)C(C)C4(OCCO4)C3=O)N1C[C@H]1[C@@H]2N1C` (stereo partly specified), in [8], the ILS max is on record as 53%. 600 nM corresponded to half-maximal inhibition in assay [1] (Homo sapiens, HeLa) (IC50). In assay [1] (Homo sapiens, HeLa), `CCCCCCCC(=O)OC1=C(C)C2(OCCO2)C(=O)C2=C1N1C[C@@H]3N[C@@H]3[C@]1(OC)[C@@H]2COC(N)=O` gave an IC50 of 360 nM. In assay [1] (Homo sapiens, HeLa), `CO[C@@]12[C@H](COC(N)=O)C3=C(C(OC(=O)CCC(C)=O)=C(C)C4(OCCO4)C3=O)N1C[C@@H]1N[C@@H]12` returned a half-inhibitory concentration (IC50) of 590 nM. Further, the ILS max in assay [9] was 80%. On to `CCOC(=O)OC1=C(C)C2(OCCO2)C(=O)C2=C1N1C[C@@H]3N[C@@H]3[C@]1(OC)[C@@H]2COC(N)=O`, for which half-maximal inhibition in assay [10] (IC50) required 870 nM. Regarding `CO[C@@]12[C@H](COC(N)=O)C3=C(C(=O)C(C)(Cl)C4(OCCO4)C3=O)N1C[C@@H]1N[C@@H]12` (stereo in doubt; 13c), the IC50 in assay [1] (hela) is 590 nM. In addition, in [11], the ILS max is on record as 73%. Compound `CN1[C@H]2[C@@H]1CN1C3=C(C(=O)C4(OCCO4)C(C)(Cl)C3=O)[C@H](COC(N)=O)[C@@]21O` (stereo partly specified) gave an IC50 in assay [1] (Homo sapiens, HeLa) of 50000 nM. Further, the ILS max in assay [12] is recorded as 59%. `CCCCCCCCCCCC(=O)OC1=C(C)C2(OCCO2)C(=O)C2=C1N1C[C@@H]3N[C@@H]3[C@]1(OC)[C@@H]2COC(N)=O` showed an IC50 in [1] (Homo sapiens, HeLa) of 94 nM. For the same compound, the ILS max in assay [13] was 67%. Consider `CO[C@]12[C@@H]3[C@H](CN1C1=C(C(=O)C4(OCCO4)C(C)C1=O)[C@@H]2COC(N)=O)N3C` (stereo partly specified), for which inhibition in [1] (Homo sapiens, HeLa) was half-maximal at 3100 nM (IC50). The ILS max in assay [14] is on record as 80%. The compound `CO[C@@]12[C@H](COC(N)=O)C3=C(C(OC(=O)c4ccccc4)=C(C)C4(OCCO4)C3=O)N1C[C@@H]1N[C@@H]12` returned an IC50 in assay [1] (Homo sapiens, HeLa) of 540 nM. In addition, the ILS max in assay [15] is recorded as 71%. In the case of `CO[C@@]12[C@H](COC(N)=O)C3=C(C(=O)C(C)(Cl)C4(OCCO4)C3=O)N1C[C@@H]1N[C@@H]12` (stereo in doubt; 13b), half-maximal inhibition in assay [1] (hela) (IC50) was put at 3200 nM. Moreover, the ILS max in [11] is 60%. The compound `CO[C@@]12[C@H](COC(N)=O)C3=C(C(OC(=O)C(C)(C)C)=C(C)C4(OCCO4)C3=O)N1C[C@@H]1N[C@@H]12` gave an IC50 in assay [10] of 8100 nM. That is a single-digit micromolar value.

The values are drawn from ChEMBL document CHEMBL1125496, “New potent mitomycin derivatives: synthesis and antitumor activity of 7,7-(ethylenedioxy)mitomycins” (J Med Chem, 1992).
